Screen size: about 2,500 compounds; about 460 (18%) were called active.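 Rule for the calls: active = mean activation above a cutoff of low control average plus 3 SD from the earlier screen (cut at about 12% in these data); inactive = the rest.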 Not all results are given here.
assay: IANBD-channel fluorescence artefacts in buffer – biochemical, artefact control for cardiac RTF calcium sensitizer project, confirmation (AID 504382); conditions: IANBD fluorescence interference counterscreen, EC20 Ca2+, at 7.2 µM, stronger effect = higher value, scaled: EC20 calcium 0, EC100 calcium 100
Summary of the method: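 Medium: MOPS/KCl/MgCl2/EGTA/NTA/DTT buffer, pH 7.2 | Reagent: EC20 calcium, 0.472 mM | Compound dosing: 7.2 µM single dose | Times: 15 min compound exposure at 25 °C | Signal: Fluorescence, 480/540 nm | Measure: Interference relative to controls | Repeats: Triplicate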

| SMILES | fluorescence artifact activation |
| --- | --- |
| COCC(=O)NC1CCN(S(=O)(=O)c2cccc(C(C)=O)c2)CC1 | 3.2% (inactive) |
| CCN1C(=O)[C@@H]2[C@@H](c3ccc(-c4cccc(Cl)c4)cc3)N3CCC[C@@]3(C(=O)OC)[C@@H]2C1=O | 0.02% (inactive) |
| CN(C)c1ccc(/C=C/c2cc[n+](C)c3ccccc23)cc1 | 0.06% (inactive) |
| FC(F)(F)c1cccc(-c2nc(COc3ccc(Cl)cc3Cl)no2)c1 | 2280% (active) |
| COc1ccccc1/C=C/C=C1\Oc2c(ccc(O)c2CN2CCN(CCO)CC2)C1=O | 11.9% (active) |
| CCOC(=O)c1c(-c2ccccc2Cl)csc1NC(=O)c1cc(S(=O)(=O)N2CCOCC2)ccc1C | -0.04% (inactive) |
| CCCn1c(=O)c(C(=O)NNC(=O)c2ccccc2[N+](=O)[O-])c(O)c2ccccc21 | 5.02% (inactive) |
| O=C1c2cccc3c(N4CCCCC4)ccc(c23)C(=O)N1c1ccccc1O | -0.03% (inactive) |
| CN1C(=O)c2cccc3c(N(C)C)ccc(c23)C1=O | 70.1% (active) |
| CCN(CC)c1ccc(/C=C(/C#N)c2nc3ccccc3[nH]2)c(OC(C)C)c1 | 41.8% (active) |
| O=C(COC(=O)c1cc(-c2cccc3ccccc23)nc2ccccc12)NC1CCS(=O)(=O)C1 (configuration not stated) | 0.37% (inactive) |
| Cc1cc(NC(=O)/C(C#N)=C/c2ccc(-c3ccc(SC(F)F)cc3)o2)n(-c2ccccc2)n1 | 291% (active) |
| O=C(NCc1ccco1)C1CCC(N2C(=O)C3C4CCC(C4)C3C2=O)CC1 (configuration not stated) | 0.07% (inactive) |
| O=C(COC(=O)C1(c2ccccc2F)CCCC1)Nc1ncc(C(F)(F)F)cc1Cl | -0.01% (inactive) |
| COc1cc2c3nnc(-c4ccc(F)cc4)c-3cn(Cc3cccc(F)c3)c2cc1OC | 124% (active) |
| Cc1ccc(C)c(C(=O)CSc2n[nH]c(C(C)C)n2)c1 | 18.7% (active) |
| CC(C(=O)O)N1C(=O)/C(=C/c2cccn2C)SC1=S (configuration not stated) | 6.16% (inactive) |
| O=C(O)c1ccc(-n2c(/C=C/c3cccc([N+](=O)[O-])c3)nc3ccccc3c2=O)cc1 | 0.47% (inactive) |
| Cc1nn(Cc2c(F)c(F)c(F)c(F)c2F)c(C)c1NC(=O)c1nn(C)c(C)c1Br | 0.14% (inactive) |
| CCN(CC)c1ccc(/C=C(\C#N)C(N)=S)cc1 | 16.2% (active) |
| COc1cccc(CNC(=O)CN(C)S(=O)(=O)c2cnc[nH]2)c1 | 41.4% (active) |
| Cc1nnc(N/N=C/c2ccc(O)c([N+](=O)[O-])c2)[nH]c1=O | 8.03% (inactive) |
| CCCC[C@H]1COCCS(=O)(=O)N1Cc1ccc(F)cc1 | 0.08% (inactive) |
| COc1cc2c3nnc(-c4ccc(F)cc4)c-3cn(Cc3ccc(C)cc3)c2cc1OC | 0.37% (inactive) |
| CS(=O)(=O)N(CC(=O)N/N=C/c1ccco1)c1ccccc1Br | 48.6% (active) |

| SMILES | fluorescence artifact activation |
| --- | --- |
| COc1ccc(/C=N/NC(=O)c2cccc([N+](=O)[O-])c2)cc1O | 0.08% (inactive) |
| Cc1cc(C)cc(C(=O)NC(CC(N)=O)c2ccc(N3CCCCCC3)c([N+](=O)[O-])c2)c1 (configuration not stated) | 0.1% (inactive) |
| CC1CN(c2ccc(NS(=O)(=O)c3ccccc3)cc2C(=O)O)CC(C)O1 (configuration not stated) | 31.9% (active) |
| Cc1ccc2nc(/C(C#N)=C\c3ccc(N4CCOCC4)o3)[nH]c2c1 | 16.5% (active) |
| Cc1ncoc1C(=O)N1CCc2c([nH]c3ccccc23)C1C(C)(C)C (configuration not stated) | 0.21% (inactive) |
| Cn1cccc1/C=C1\SC(=S)N(NC(=O)c2ccc(Cl)cc2)C1=O | 0.86% (inactive) |
| COC(=O)CCC(=O)OC1(C)C(=O)C=C2C=C(C3CC3)N(c3cccc(C#N)c3)C=C2C1=O (configuration not stated) | -0.02% (inactive) |
| O=C(Cn1cc(/C=N/NC(=O)c2cccc3ccccc23)c2ccccc21)Nc1ccc(F)cc1 | 19.7% (active) |
| CCOC(=O)c1sc(N)c(C#N)c1COC(=O)CNC(=O)c1cc(OC)c(OC)c(OC)c1 | 3.51% (inactive) |
| CN(C)Cc1c(O)ccc2c1O/C(=C\C=C\c1ccccc1)C2=O | 0.37% (inactive) |
| COc1cc(/C=C/C(=O)c2ccc3c(c2)OCO3)cc(Cl)c1O | 1.66% (inactive) |
| NS(=O)(=O)c1ccc(N2N=C(c3ccccc3)CC2c2ccccc2)cc1 (configuration not stated) | 15.1% (active) |
| O=C(N1CCOCC1)N1CCC(n2nnc3ccccc32)CC1 | 0.06% (inactive) |
| CCC1SC(=Nc2cccc(C)c2)NC1=O (configuration not stated) | 50% (active) |
| CC(NC(=O)CN1CCC(C(N)=O)CC1)c1ccccc1 (configuration not stated) | -0.04% (inactive) |
| Cc1cc2nc(C3CCCN(C(=O)NCc4ccccc4)C3)[nH]c2cc1C (configuration not stated) | 8.15% (inactive) |
| CC1C2(C)OC(=N)C(C#N)(C(C)O2)C1(C#N)C#N (configuration not stated) | 0.64% (inactive) |
| CNC(=S)N1N=C(c2ccc(Br)cc2)CC1c1ccc(N(C)C)cc1 (configuration not stated) | 5.89% (inactive) |
| CCN(CC)c1ccc2c(Cl)c(Br)c(=O)oc2c1 | 0.1% (inactive) |
| O=c1cc2oc3cc(O)c(O)cc3c(-c3ccccc3O)c-2cc1O | 0.4% (inactive) |
| COc1ccc(-[n+]2c(C)cc(/C=C3\Sc4ccccc4N3C)cc2C)cc1 | 50.7% (active) |
| O=C(NCCNC(=O)c1cccs1)c1ccco1 | 10.5% (inactive) |
| CSc1ccc(C2C(C(=O)c3ccco3)=C(O)C(=O)N2c2nnc(SC)s2)cc1 (configuration not stated) | 7.57% (inactive) |
| COC(=O)c1[nH]c2ccc(C)cc2c1NC(=O)C(C)N1CCN(C2CCCCC2)CC1 (configuration not stated) | 0.08% (inactive) |
| CC(=O)N(C(C)=O)N1C(=O)c2cccc3c(N4CCOCC4)ccc(c23)C1=O | 0.01% (inactive) |

| SMILES | fluorescence artifact activation |
| --- | --- |
| COc1ccc(NC(=O)c2cc(C)on2)cc1OC | 0.84% (inactive) |
| Cc1ccc(-n2nnnc2C(=Cc2ccc(N(C)C)cc2)c2nnnn2-c2ccc(C)cc2)cc1 | 0.09% (inactive) |
| O=C(CCc1ccc(S(=O)(=O)NCCc2ccccc2)cc1)N1CCN(Cc2ccc3c(c2)OCO3)CC1 | -0.04% (inactive) |
| O=S(=O)(c1ccc(NC(=S)Nc2ccccc2)cc1)N1CCOCC1 | 0.1% (inactive) |
| COc1ccc(C)cc1NC(=O)CC1COc2ccccc2O1 (configuration not stated) | 0.06% (inactive) |
| N#Cc1ccccc1OCC(=O)OCC(=O)c1ccc2c(c1)NC(=O)CO2 | 5.5% (inactive) |
| O=C(Cc1cccs1)N1CCN(S(=O)(=O)c2cc(Cl)ccc2Cl)CC1 | 1.88% (inactive) |
| COC(=O)c1c(-c2ccc(OC)c(OC)c2)csc1N | 0% (inactive) |
| O=C(N/N=C/c1cc(Cl)cc(Cl)c1O)c1ccncc1 | 2.37% (inactive) |
| CC1(C)CC(=O)C2=C(C1)OC(N)=C(C#N)[C@@H]2c1ccccc1[N+](=O)[O-] | 7.58% (inactive) |
| O=C(CCC1CCCN(C(=O)c2ccncc2)C1)NCc1ccc(F)c(F)c1 (configuration not stated) | 0.02% (inactive) |
| Nc1nc(SCC(=O)Nc2ccccc2)nc2nc3c(cc12)CCCC3 | 0.24% (inactive) |
| CC(=O)c1cccc(NC(=O)Cn2nc(-c3ccccc3Cl)ccc2=O)c1 | 0.29% (inactive) |
| CCN(C(=O)c1cnc(NC(C)C)cc1C(F)(F)F)c1ccc(Cl)cc1 | -0.05% (inactive) |
| CC(C)(C)OC(=O)N1CC=C2C(C#N)=C(N)C(C#N)(C#N)C(c3cccs3)C2C1 (configuration not stated) | -0.03% (inactive) |
| COc1ccc(NC(=O)CCN2CC(C)OC(C)C2)c(OC)c1 (configuration not stated) | 0.05% (inactive) |
| CCN1C(=O)[C@@H]2Cc3c([nH]c4ccccc34)C(c3ccc(OC)cc3)N2C1=S (some centres not stated) | -0.08% (inactive) |
| CCOC(=O)c1sc(=NC(=O)c2cc(OC)c(OC)c(OC)c2)n(C)c1C | 80.1% (active) |
| COC(=O)c1cc(N2CCN(C)CC2)nc2ccccc12 | 0.05% (inactive) |
| CC1=Nc2ccccc2/C1=C/c1sc(=S)n(-c2cccc(C(=O)O)c2)c1O | 0.55% (inactive) |
| Cc1nnc(NC(=O)CS(=O)(=O)Cc2ccccc2)s1 | -0.07% (inactive) |
| COc1ccc(/C=C2\Oc3cc(OCC(=O)N4CCC[C@H]4CO)ccc3C2=O)c(OC)c1 | 0.23% (inactive) |
| CNc1ccc2c3c(cccc13)C(=O)N(C)C2=O | 40.8% (active) |
| COCCCn1c(=O)/c(=C\c2cccc(OC)c2OC)s/c1=C(/C#N)C(=O)Nc1ccc(C(=O)O)cc1 | 2.82% (inactive) |
| c1ccc(CCCN2CCN(c3ccccc3)CC2)cc1 | 0% (inactive) |

| SMILES | fluorescence artifact activation |
| --- | --- |
| CCN=C(NC#N)SCc1c(F)cccc1Cl | 0.17% (inactive) |
| COc1cc(/C=C2\CCC(C)C3=C(c4cc(OC)c(OC)c(OC)c4)C(C#N)=C(N)OC32)cc(OC)c1OC (configuration not stated) | 14.5% (active) |
| COc1ccc(/C=C2\SC(=O)N(CCC(=O)N3CCN(C)CC3)C2=O)cc1 | -0.03% (inactive) |
| COc1ccc(C2(CNC(C)=O)CCCC2)cc1OC | 0.1% (inactive) |
| CN1CC=C2C(C#N)=C(N)C(C#N)(C#N)[C@H](c3ccoc3)[C@H]2C1 | 8.68% (inactive) |
| Cc1ccccc1Cn1cccc1/C=C1/C(=N)N2C=CSC2=NC1=O | 0.51% (inactive) |
| O=[N+]([O-])c1ccc(/C=C/C2=NN(c3ccccc3)C(c3ccco3)C2)cc1 (configuration not stated) | 6.35% (inactive) |
| Cc1cc(/C=C2\SC(=S)N(Cc3ccco3)C2=O)c(C)n1-c1cccnc1 | 10.8% (inactive) |
| Cc1cccn2c(=O)c3cc(C#N)c(=NC(=O)c4cccs4)n(CCCOC(C)C)c3nc12 | -0.06% (inactive) |
| Cc1nnc(N2CCOCC2)c2nn(-c3cccc(Cl)c3)c(C)c12 | 0.16% (inactive) |
| Cn1cc(Cl)c(-c2nc3ccccc3[nH]2)n1 | 2.42% (inactive) |
| N#C/C(=C\c1ccc(Sc2ccc(Cl)cc2)o1)c1nc2ccccc2[nH]1 | -0.03% (inactive) |
| COc1ccc(NC(=O)c2cccc(-c3ccc(O)cc3)c2)cn1 | -0.04% (inactive) |
| COc1cc([C@@H]2[C@H]3CN(C)CC=C3C(C#N)=C(N)C2(C#N)C#N)cc2c1OCO2 | 0.14% (inactive) |
| O=C(NCCCN1CCCC1=O)c1cccc(S(=O)(=O)Nc2ccc(Br)cc2)c1 | 0.07% (inactive) |
| COc1cccc(N=C2NC(=O)/C(=C/c3cc([N+](=O)[O-])ccc3O)S2)c1 | 0.01% (inactive) |
| CC(C)c1ccc(OCC(=O)NC(Cc2c[nH]c3ccccc23)C(=O)O)cc1 (configuration not stated) | 0.01% (inactive) |
| COc1ccccc1-c1nnc(SCC(=O)Nc2ccc3[nH]c(=O)[nH]c3c2)n1N | -0.06% (inactive) |
| O=C(COc1ccc(Cl)cc1[N+](=O)[O-])N1CCCCC1 | 18.1% (active) |
| Cc1ccc(N2C(=O)c3cccc4c(N)ccc(c34)C2=O)c2cccnc12 | 0.51% (inactive) |
| CCOC(=O)c1ccc[n+](CC(=O)Nc2cc(C(F)(F)F)ccc2Cl)c1 | 2.39% (inactive) |
| C/C(=N/NS(=O)(=O)c1ccccc1)c1ccc(NC(=O)C2CC2)cc1 | 6.01% (inactive) |
